For assay [1], the system named is NTR1 mRNA. The following applies: breast cancer cells; cited from earlier work.
The test system of assay [2] is NTR1 mRNA. Briefly: Northern blot of NTR1 mRNA expression in CRC cell lines. The assay is classed as cell-based, human.
The test system of another assay is NTR1 protein. Briefly: Western blot of NTR1 protein expression. Type of assay: cell-based, human. The following applies: SW480 and HT29 cells; 2.5 mM, 18 h. In a few lines: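 Cells were treated with 2.5 mM test compound or PBS vehicle for 18 h, then lysed in cell lysis buffer. Equal protein was run on bis-Tris gels and transferred to PVDF. Blots were incubated overnight in TBST with anti-human NTR1 antibody, then HRP secondary for 1 h, and detected by ECL. Blots were stripped and reprobed for β-actin; NTR1 bands were quantified densitometrically relative to β-actin.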
A general note: A western blot detects proteins with antibodies after separation by electrophoresis.

The subject of the next assay is NTR1 promoter. Briefly: NTR1 promoter-luciferase reporter assay. The assay is classed as cell-based, human. (In general: In a reporter assay the amount or activity of a reporter protein is the signal.)
Assay [3] has as its system cholecystokinin-B receptor mRNA. Briefly: RNase protection assay, CCK. The assay is classed as cell-based, human. The following applies: HT29 and SW480 cells; 2.5 mM NaBT, 20 h.
The test system of a further assay is CCK-A receptor mRNA. Briefly: RNase protection assay, CCK-A receptor mRNA. The assay is classed as cell-based, human. The following applies: NaBT treatment; data not shown.
Assay [4] deals with gastrin-releasing peptide receptor mRNA. The experiment in a line: RNase protection assay, gastrin-releasing peptide receptor mRNA. Type of assay: cell-based, human. The following applies: NaBT treatment; data not shown.
In the next assay the test system is PTEN mRNA. The experiment in a line: Northern blot reprobed for PTEN expression. Type of assay: cell-based, human. Particulars: HT29 cells; blot stripped and reprobed.
Another assay deals with phospho-ERK1/2. The experiment in a line: Western blot of phospho-ERK1/2. The following applies: SW480 and HCT116 cells; 18 h; NaBT 2.5 mM, apicidin 1 µM, Emodin 20 µM. Type of assay: cell-based, human. In a few lines:
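HCT116 and SW480 cells were exposed 18 h to test compounds or DMSO vehicle. Whole-cell protein was extracted, run on bis-Tris gels and transferred to PVDF. Blots were probed overnight in TBST with phospho-ERK1/2 and total ERK1/2 antibodies, then HRP secondary for 1 h, and detected by ECL. pERK1/2 signal was quantified densitometrically relative to total ERK1/2.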

The test system of another assay is c-myc mRNA. Briefly: Northern blot of c-myc expression. The assay is classed as cell-based, human. The procedure, abridged:
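HCT116 cells in McCoy's 5A with 10% FBS were serum-starved 24 h, pretreated with 2.5 mM test compound for 6 h, then given 100 nM NT or PBS vehicle for a further 0.5, 1 and 2 h. Total RNA (35 µg) was run on 1.2% agarose/formaldehyde gels and blotted to nylon. Blots were hybridised 8–12 h at 65°C with a 32P-UTP cRNA c-myc probe, read by autoradiography and reprobed for GAPDH.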

The test system of another assay is COX-2 mRNA. The experiment in a line: Northern blot of NT-induced COX-2 expression. The assay is classed as cell-based, human. Particulars: HT29 cells; NaBT 2.5 mM pretreatment 6 h, then 100 nM NT.
The test system of another assay is IL-8 mRNA. The experiment in a line: RNase protection assay of IL-8 expression. Type of assay: cell-based, human. The following applies: HCT116 cells; NaBT alone.
The next assay concerns ERK. Particulars: human hepatocellular carcinoma cells; cited from earlier work.
The mark [5] stands for this setting: HT29 cells, treatment for 4h, confirmed using SW620 cells.
The mark [6] stands for this setting: all NTR1-positive cell lines tested: HT29, HCT116, SW480, SW620, KM20, HDACi.

Where two headings read alike, the source gives them in different places.

As for `[Cl-].[Li+]` [LiCl], in the assay with NTR1 mRNA [1], the “NTR1 mRNA” value was “increased”.
`CCCC(=O)[O-].[Na+]` [NaBT, Sodium butyrate]: in the assay on NTR1 mRNA [2] (SW480, HCT116 (Fig.1B), SW620, KM20 (data not shown), NaBT), the “NTR1 expression (mRNA)” value is on record as “inhibited NTR1 expression”. The NTR1 protein expression entry with NTR1 protein was “decreased NTR1 protein expression”. The NTR1 promoter activity result with NTR1 promoter (SW480 and HCT116 cells, 2.5 mM NaBT, 20 h) is “dramatically decreased NTR1 promoter activity”. For the same molecule, the “cholecystokinin-B receptor mRNA expression” value in assay [3] is on record as “did not affect mRNA expression”. In the assay on CCK-A receptor mRNA, the “CCK-A receptor mRNA expression” value was “did not affect mRNA expression”. Further, the “gastrin-releasing peptide receptor mRNA expression” value in [4] is “did not affect mRNA expression”. Besides, the PTEN expression entry with PTEN mRNA was “increased PTEN expression”. Also, the phospho-ERK1/2 levels entry with phospho-ERK1/2 is given as “significantly decreased phospho-ERK1/2 levels”. For the same molecule, the basal c-myc expression entry in the assay with c-myc mRNA (HCT116 cells) is on record as “decreased basal c-myc expression”. The NT-stimulated c-myc induction entry in the assay on c-myc mRNA (NaBT 2.5 mM pretreatment 6 h, then 100 nM NT) is given as “prevented NT-stimulated c-myc induction”. Moreover, in the assay with COX-2 mRNA, the “NT-induced COX-2 expression” value is reported as “blocked”. Besides, in the assay on IL-8 mRNA, the IL-8 expression result was “slightly increased IL-8 expression”.
Consider `COc1cccc(-c2cc(=O)c3ccccc3o2)c1N` [PD98059], for which, in the assay on NTR1 mRNA [2] (HCT116 and SW480 cells (also SW620, KM20 data not shown), 16 h, Uo126 0.5-5 µM, PD98059 20 µM, SB-203580 10 µM), the “NTR1 mRNA expression” value is “identical to those using Uo126”.
With `C[S+]([O-])c1ccc(-c2nc(-c3ccncc3)c(-c3ccc(F)cc3)[nH]2)cc1` (centres unmarked) [SB-203580], in the assay with NTR1 mRNA [2], the “NTR1 mRNA expression” value was “did not affect NTR1 expression”.
`Cn1cc(C2=C(c3ccc(Cl)cc3Cl)C(=O)NC2=O)c2ccccc21` [SB-216763]: in the assay on NTR1 mRNA [2] (HT29 and SW480 cells, GSK-3β inhibitor over a time course), the “NTR1 mRNA expression” value was “significantly upregulated NTR1 mRNA expression”. The “NTR1 mRNA suppression resulting from NaBT treatment” value in the assay on NTR1 mRNA [2] (HT29 cells, pre-treated 30 min, then combination with NaBT for 6 h) is “partially attenuated”.
For the molecule `CC(/C=C/C(=O)NO)=C\[C@@H](C)C(=O)c1ccc(N(C)C)cc1` [TSA, Trichostatin A], the “NTR1 mRNA expression” value in the assay on NTR1 mRNA [2] (setting [5]) was “significantly decreased NTR1 mRNA expression”; with NTR1 mRNA [2] (setting [6]) it was “suppressed NTR1”.
On to `N#CC(=C(/N)Sc1ccccc1N)/C(C#N)=C(/N)Sc1ccccc1N` [Uo126], for which the “NTR1 mRNA expression” value in the assay with NTR1 mRNA [2] is “suppressed NTR1 mRNA expression in a time- and dose-dependent fashion”. The “decrease in NTR1 promoter activity” value in the assay with NTR1 promoter (SW480 cells, 5 µM, 16 h) is “approximately 70%”.
On to `CCC(=O)CCCCC[C@@H]1NC(=O)[C@H]2CCCCN2C(=O)[C@H]([C@@H](C)CC)NC(=O)[C@H](Cc2cn(OC)c3ccccc23)NC1=O` [apicidin], for which the “NTR1 mRNA expression” value with NTR1 mRNA [2] (setting [5]) is listed as “significantly decreased NTR1 mRNA expression”; in the assay with NTR1 mRNA [2] (setting [6]), “suppressed NTR1”. For the same molecule, the phospho-ERK1/2 levels entry in the assay on phospho-ERK1/2 is on record as “significantly decreased phospho-ERK1/2 levels”.
On to `Cc1cc(O)c2c(c1)C(=O)c1cc(O)cc(O)c1C2=O` [emodin], for which the phospho-ERK1/2 levels result with phospho-ERK1/2 is “did not affect ERK1/2 levels”.
Take `Nc1ccccc1NC(=O)c1ccc(CNC(=O)OCc2cccnc2)cc1` [entinostat]: in the assay on NTR1 mRNA [2] (setting [6]), the “NTR1 mRNA expression” value is recorded as “suppressed NTR1”.
Consider `CCCC(CCC)C(=O)O` [valproic acid], for which, in the assay on NTR1 mRNA [2] (setting [6]), the “NTR1 mRNA expression” value is reported as “suppressed NTR1”. Further, the “activation of ERK” value with ERK is reported as “decreased activation of ERK”.
In the case of Neurotensin [NT], in the assay with c-myc mRNA (100 nM NT, 0.5 h, 1 h and 2 h, serum-starved cells), the c-myc expression result was “increased c-myc expression in time-dependent fashion”.

Values taken from publication PMC2932703 (Molecular cancer therapeutics, 2010).
